# This excerpt belongs to a sample that is enriched for hits.
# HCT116 bCat-KO – primary screen for growth suppressors in beta-catenin knockout HCT116 cells (colon tumor, human) | viability, % at 10 µM | HCT116 beta-catenin knockout viability, CellTiter-Glo, 60 h; active compounds read low | 140,000 tested, 1.5% active | AID 818, 2007;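 active means viability at or under a set limit, the compound median less 4 SD, cut at about 6% in these data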;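 further: 0% = Hyamine 1622 control at 20 µM and 100% = untreated cell control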
# H69AR inhibit – proliferation blockers of H69AR lung cancer cells, primary screen, cell-based, human, 86K library | viability, % at 10 µM | AID 598, 2007 | H69AR lung tumor viability, ATP luminescence, 72 h; active compounds read low | 85,000 tested, 6% active;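 active means viability at or below 40%; inactive means viability above 40%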;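 further: multidrug resistant small cell line overexpressing MRP-1 efflux transporter; 100% = mean luminescence of untreated control wells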
# Lung fibro prol – antiproliferative effect on LL 47 fibroblasts – human, LL 47 cells, CellTiter-Glo luminescence, primary screen; AID 719, 2007; 85,000 tested, 1.1% active; viability, % at 10 µM; LL 47 human lung fibroblast viability, ATP luminescence; active compounds read low;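 active means viability at or below 50% in the single dose screen; inactive means viability above 50%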;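 further: compound exposure lasted 72 h before the ATP readout; 100% = median luminescence of untreated cell-only wells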
#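 Test system: LL 47 human lung fibroblasts; Quantity: 1,150 cells/well; Buffer or medium: IMEM plus 15% FBS; Dosing: tenfold compound dosing solution, DMSO at 0.1%; Timing: overnight cell rest, 72 h compound treatment at 37 °C; Detection: ATP-based CellTiter-Glo luminescent readout; Read-out basis: viability percentage against median untreated-cell control; Controls: cell-only wells, no compound.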
# PTEN del growth – growth suppression of PTEN-null HCT116, primary screen, cell-based, CellTiter-Glo; AID 827, 2007; viability, % at 10 µM; HCT116 PTEN-null viability, 60 h; active compounds read low; 140,000 tested, 1.2% active;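 active means viability at or below a set limit, 4 SD under the median of all tested compounds, cut at about 3.7% in these data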;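 further: PTEN knockout HCT116 line with beta catenin targeted HCT116 as companion control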
# HUVEC prolif 384 – inhibitors of HUVEC proliferation, primary screen, cell-based, 384-well; CellTiter-Glo luminescence, 72 h; active compounds read low; viability, % at 10 µM (by protocol); 86,000 tested, 1.1% active;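 active means viability at or below 30%; inactive means viability above 30%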;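 further: 100% = median luminescence of DMSO-only cell control wells on each plate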
# * hit, by the source's call; / = not tested or not shown.
SMILES,HCT116 bCat-KO,H69AR inhibit,Lung fibro prol,PTEN del growth,HUVEC prolif 384
CS(=O)(=O)c1ccc2nc(NC(=O)CCC(=O)c3cccs3)sc2c1,79,40*,100,81,96
COC(=O)[C@@H]1C[C@]2(OC(=O)c3ccccc3)C=CC(=O)C[C@@H]2N1C(=O)OCc1ccccc1,3.0*,/,/,2.5*,/
COc1ccc(-c2nn(-c3ccccc3)cc2/C=N/N=C(N)N)cc1OC,1.6*,/,/,1.2*,/
CCOc1ccccc1Nc1nc(-c2sc(NC(=O)c3ccc([N+](=O)[O-])cc3)nc2C)cs1,0.8*,/,/,1.5*,/
COc1cc(NC(=O)c2ccccc2-c2ccccc2)cc(OC)c1,92,/,/,87,/
COc1ccc(/C=N/NC(=O)c2[nH]ncc2Br)c(OC)c1,96,/,/,96,/
CCOc1ccc(C(=O)Nc2ccc(NC(=O)c3ccco3)c(Cl)c2)cc1Br,70,/,/,53,/
CC(C)(C)CC(C)(C)NCC(O)COc1c(F)cc(Br)cc1F (centres undefined),13,9.7*,76,26,99
Cc1c(C(=O)NC2CC2)oc2ccc(S(=O)(=O)N3CCCCCC3)cc12,72,59,89,76,104
O=C(Cn1cnc2sc(-c3ccccc3)cc2c1=O)NCCc1ccccc1,7,26*,69,10,39
CCCCn1c(N)c(-c2nc3ccccc3o2)c2c([N+](=O)[O-])nn(C)c(=O)c21,83,/,/,92,/
CC(C)(C)NC(=O)CN(C(=O)Cn1nnc(-c2ccccc2F)n1)c1cccc2c1CCCC2,50,/,/,35,/
CCOC(=O)Nc1ccc2c(c1)Nc1ccccc1S2,84,95,93,76,51
O=C(CCC1CCCCC1)Nc1ccccc1O,97,95,116,94,107
O=C1CC(Sc2nnc(-c3ccccc3)o2)C(=O)N1c1ccccc1 (centres undefined),97,1.8*,90,116,106
CCCc1cc(=O)[nH]c(-n2[nH]c3c(c2=O)CCCC3)n1,4.7*,/,/,10,/
O=S(=O)(Nc1cccc2nsnc12)c1ccccc1,91,97,101,100,83
CC(C)(CNC(=O)c1ccc([N+](=O)[O-])c(Cl)c1)CNC(=O)c1ccc([N+](=O)[O-])c(Cl)c1,2.0*,/,/,2.1*,/
Cc1ccc(S(=O)(=O)N(C)CC(O)Cn2c3ccccc3c3ccccc32)cc1 (centres undefined),69,80,99,57,88
CC(=O)Nc1ccc(S(=O)(=O)NCc2ccc(C(=O)NC(C)c3ccccc3)cc2)cc1 (centres undefined),101,89,98,100,89
O=C(N/N=C/c1ccc([N+](=O)[O-])o1)c1ccc(O)cc1,3.2*,/,/,5,/
Cc1cccc2cc3c(N)c(C(=O)N4CCOCC4)sc3nc12,13,18*,64,16,62
Cc1cc(N)n2ncc(-c3ccc(F)cc3)c2n1,80,69,81,93,79
O=C(Nc1ccccc1)Nc1ccc2snnc2c1,52,13*,101,66,53
Cc1cc(NC(=O)CN2CCN(Cc3ccccc3)CC2)nc2c1c(=O)oc1ccccc12,/,22*,64,/,60
SMILES,HCT116 bCat-KO,H69AR inhibit,Lung fibro prol,PTEN del growth,HUVEC prolif 384
O=C(CSc1nnc(-c2ccco2)c(-c2ccco2)n1)Nc1ccccc1,90,71,95,95,95
COc1ccc2c(c1)c(=O)oc1cc(OCC(=O)NC3CC3)ccc12,3.8*,36*,75,48,91
O=c1c2sc3nc(N4CCOCC4)c4c(c3c2ncn1Cc1ccco1)CCCC4,/,69,90,/,90
CCOC(=O)C1=C(N)n2c(s/c(=C\c3cccs3)c2=O)=C(C(=O)OCC)C1c1cccs1 (centres undefined),19,29*,60,17,40
N#Cc1ccccc1/C=N/Nc1nc(-c2ccccc2)c2cc(Br)ccc2n1,2.1*,/,/,6,/
CCc1ccc2c(c1)C(c1ccc([N+](=O)[O-])cc1)=NNC(c1ccc(F)cc1)=N2,62,/,/,72,/
COC(=O)Sc1nc(N2CCOCC2)c2c(c1C#N)CC(C)(C)OC2,109,47,92,108,81
CCOC(=O)c1cnc(SCC(=O)Nc2cc(C(F)(F)F)ccc2N2CCOCC2)nc1N,76,36*,65,76,47
O=C(CSc1nc2ccccc2o1)Nc1nc2ccc(Br)cc2s1,96,/,/,102,/
O=C(CCc1ccccc1)NC(NC(=S)Nc1ccc(Br)cc1)C(Cl)(Cl)Cl (centres undefined),84,8.3*,77,81,37
Cc1cc2oc(=O)cc(CN3CCN(C/C=C/c4ccccc4)CC3)c2cc1O,2.3*,/,/,2.8*,/
CSc1c(SCc2ccccc2)cnn(-c2ccccc2)c1=O,93,/,/,85,/
COc1ccccc1N1CCN(CC(=O)Nc2cc(F)ccc2C)CC1,95,75,99,105,106
N#C/C(=C\c1ccc(Sc2nc3ccccc3[nH]2)o1)c1ccccc1,61,33*,88,68,53
O=C(/C=C/c1ccccc1)c1ccccc1,2.1*,1.5*,86,2.0*,78
CC(C)(C)NC(=O)c1cnn2c1NC(c1ccc(F)cc1)CC2C(F)(F)F (centres undefined),94,67,33*,99,98
CC(C)(C)c1cc(NCCCn2ccnc2)n2ncc(-c3ccc(Cl)cc3)c2n1,20,5.2*,45*,25,8.7*
Clc1ccc(C(c2nnnn2C2CCCC2)N2CCN(Cc3ccncc3)CC2)cc1 (centres undefined),78,/,/,73,/
CCOC(=O)c1c(NC(=O)c2ccc(N3C(=O)C4C5C=CC(C5)C4C3=O)cc2)sc2c1CCCC2 (centres undefined),80,/,/,88,/
CC(C)CC(NC(=O)OC(C)(C)C)C(=O)NC(C(=O)NC(C)C(N)=O)C(C)C (centres undefined),85,99,94,102,87
Clc1ccc(-c2nnc(-c3ccccc3)c(N3CCSCC3)n2)cc1,66,/,/,62,/
Cc1cccc(-c2n[nH]c(=S)n2/N=C/c2ccc(C)o2)c1,101,/,/,95,/
O=C(CC1CCCCC1)c1c(O)c2ccccc2oc1=O,45,104,95,45,3.2*
CSc1nc(N2CCN(CCO)CC2)c2sc3nc(-c4ccco4)c4c(c3c2n1)CCC4,/,0.8*,98,/,77
O=C(COC(=O)CNS(=O)(=O)c1c(Cl)cccc1Cl)Nc1cccnc1Cl,93,/,/,102,/
Cc1cc(C)c2nc(N3CCCN(C(=O)c4ccco4)CC3)c(C#N)cc2c1,11,35*,97,8,98
O=C(NCCCN1CCc2ccccc2C1)Nc1ccc(Cl)cc1,79,87,101,79,107
CCOC(=O)COc1ccc(S(=O)(=O)N2CCc3ccccc3C2)cc1,87,92,61,88,6.2*
O=C1CC(c2cccc(Cl)c2)Cc2nc(N3CCN(c4ccccc4)CC3)ncc21 (centres undefined),79,97,92,77,85

# Source: PubChem (SRMLSC)
